Source: PubChem BioAssay (Broad Institute)
IDH1 R132H inh = inhibitors of IDH1 R132H reductase, primary screen, biochemical, plate reader, single point; 70,000 tested, 0.18% active; inhibition, % at 10 µM; Isocitrate dehydrogenase [NADP] cytoplasmic (Homo sapiens), O75874; diaphorase/resazurin fluorescence, 60 min; in the data active = inhibition above about 34%;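 also: 0% = DMSO and 100% = no enzyme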
KDM4C inh = inhibitors of GASC-1 (KDM4C) histone demethylase, primary screen, biochemical, single concentration HTS; AID 720574, 2013; GST-KDM4C 2-372, H3K9me3 peptide, LANCE TR-FRET; 96,000 tested, 0.15% active; inhibition, % at 12.5 µM;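 active = mean replicate inhibition above about 25%, with at least 55% of replicates also reaching it, limit read from the data, passing the limit was not always enough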
Target sequence (Q9H3R0 2-372 limits assumed): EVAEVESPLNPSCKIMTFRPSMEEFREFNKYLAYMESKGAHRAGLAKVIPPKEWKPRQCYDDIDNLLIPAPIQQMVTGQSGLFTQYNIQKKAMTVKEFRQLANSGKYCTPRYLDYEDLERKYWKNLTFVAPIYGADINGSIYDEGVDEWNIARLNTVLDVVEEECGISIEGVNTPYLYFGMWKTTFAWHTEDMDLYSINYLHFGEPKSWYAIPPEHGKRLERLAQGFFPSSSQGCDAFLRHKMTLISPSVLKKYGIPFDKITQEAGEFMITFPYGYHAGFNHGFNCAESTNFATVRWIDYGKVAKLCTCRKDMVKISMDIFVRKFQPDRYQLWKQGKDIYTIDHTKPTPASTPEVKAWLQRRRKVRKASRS
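System – N-terminal GST-fused human GASC-1 (KDM4C) fragment, residues 2-372 · Input – enzyme final amount 10 nM · Technique – LANCE TR-FRET, Eu antibody, ULight-streptavidin, EDTA, ex 340 nm, em 618/671 nm · Medium – HEPES buffer, pH 7.5, plus ascorbate · Incubation – enzyme reaction 30 min, then detection 60 min, both room temperature · Reagent – H3K9me3 peptide with Fe(II)/2OG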
T cruzi growth-1 = T. cruzi intracellular proliferation inhibitors, primary screen, cell-based, beta-gal Tulahuen parasites, NIH3T3 host, luminescence; T. cruzi beta-gal in NIH3T3, GalScreen luminescence, 90 h; inhibition, % at 8.34 µM; 77,000 tested, 5.9% active;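 active = mean inhibition above about 93%, with at least 55% of replicates each passing it, limit read from the data, passing the limit was not always enough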
T cruzi growth-2 = T. cruzi intracellular proliferation inhibitors, confirmation, cell-based, NIH3T3 host, beta-gal parasite, luminescence, cherry-pick. shares compounds with T cruzi growth-1. T. cruzi beta-gal in NIH3T3, GalScreen luminescence, 90 h. inhibition, % at 8.35 µM. 5,600 tested, 72% active. AID 651739, 2012;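 active = mean replicate inhibition above about 95% and at least 55% of replicates individually reaching it, limit read from the data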
T cruzi growth-3 = inhibitors of intracellular T. cruzi replication, confirmation, NIH3T3 host cells, beta-gal parasites, cherry-pick, set 2; T. cruzi beta-gal in NIH3T3, GalScreen luminescence, 90 h; inhibition, % at 2.09 µM; shares compounds with T cruzi growth-1; 5,600 tested, 21% active;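 active = mean inhibition above about 95%, with at least 55% of replicates also reaching it, limit read from the data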;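 also: plate controls were neutral control median for no effect and positive control median for full effect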
NIH3T3 tox = cytotoxicity in mouse NIH/3T3 fibroblasts, confirmation, cytotoxicity control for T. cruzi proliferation inhibitor project, cell-based, cherry-pick, single point | NIH/3T3 viability, CellTiter-Glo ATP luminescence, 90 h | cytotoxicity (signal decrease), % at 8.35 µM | shares compounds with T cruzi growth-1 | 5,600 tested, 14% active;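 active = mean signal decrease across replicates above about 35% based on untreated-well scatter, with enough replicates individually passing, limit read from the data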;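 also: 0% = median of neutral control wells and 100% = median of positive control wells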
NIH3T3 tox 2 = NIH/3T3 fibroblast cytotoxicity, confirmation, cytotoxicity control, cell-based, cherry-pick, single point, set 2; shares compounds with T cruzi growth-1; NIH/3T3 viability, CellTiter-Glo ATP luminescence, 90 h; inhibition, % at 24.9 µM; 5,600 tested, 56% active;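 active = mean loss of cell viability signal at or above a set limit, and enough replicates individually reaching it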;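 also: 0% = median of neutral control wells and 100% = median of positive control wells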
Starred values were filed as active, the others as inactive. This excerpt belongs to a sample that is enriched for hits.

What do the screens show for `O=C(C[C@@H]1CC[C@@H]2[C@H](COC[C@H](O)CN2S(=O)(=O)c2ccccc2)O1)NCc1ccc(-c2ccccc2)cc1`?
KDM4C inh: -1.2; T cruzi growth-1: 52.3

What do the screens show for `COC(=O)C[C@@H]1CC[C@@H]2[C@H](COc3ccc(NS(=O)(=O)c4ccc(C)cc4)cc3C(=O)N2C)O1`?
KDM4C inh: -3.4; T cruzi growth-1: 107.5*; T cruzi growth-2: 100.5*; T cruzi growth-3: 11.2; NIH3T3 tox: 8.2; NIH3T3 tox 2: -7.4

Results for O=C(COc1ccc(Br)cc1)Nc1cccc(-c2nc3cc(Cl)ccc3o2)c1 ?
IDH1 R132H inh: 0.1

How did COC(=O)C1=CO[C@@H](OC2OC(O)C(O)C(O)C2CO)[C@H]2[C@@H]1C=CC21C=C([C@H](C)OC(=O)/C=C/c2ccc(OC3OC(CO)C(O)C(O)C3O)cc2)C(=O)O1 (some centres not stated) do in these assays?
IDH1 R132H inh: 0.3

How did Cn1cnc(S(=O)(=O)N(Cc2ccccc2)Cc2ccccc2N2CCC(C(=O)O)CC2)c1 do in these assays?
IDH1 R132H inh: -2.0

What do the screens show for `C[C@H](CO)N1C[C@H](C)[C@@H](CN(C)C(=O)C2CCOCC2)Oc2ncc(Br)cc2C1=O`?
IDH1 R132H inh: 0.2; KDM4C inh: 0.4; T cruzi growth-1: -26.6

Results for C[C@H](CO)N1C[C@H](C)[C@@H](CN(C)S(=O)(=O)c2ccccc2F)Oc2cc(-c3ccccc3)ccc2S1(=O)=O ?
IDH1 R132H inh: -1.0; KDM4C inh: -0.4; T cruzi growth-1: 69.4

Results for CCC(=O)NC[C@H]1[C@@H](c2ccc(-c3cccc(F)c3)cc2)[C@H](CO)N1C(=O)CC ?
KDM4C inh: -3.2; T cruzi growth-1: 29.8

Results for COc1ccccc1-c1ccc2c(c1)[C@@H]1[C@@H](CCN1C(=O)C1CC1)[C@H](CO)N2 ?
KDM4C inh: 1.3; T cruzi growth-1: inconclusive; T cruzi growth-2: 106.7*; T cruzi growth-3: inconclusive; NIH3T3 tox: -15.7; NIH3T3 tox 2: -28.1

How did O=C(CCCCCCC(=O)Nc1ccccc1O)N/N=C/c1ccc(S(=O)(=O)O)o1 do in these assays?
IDH1 R132H inh: -0.3

Results for Cc1cccc(-c2ccc([C@H]3[C@@H](CO)N4CCCCN(C(=O)NC(C)C)C[C@H]34)cc2)c1 ?
KDM4C inh: -1.6; T cruzi growth-1: 109.4*; T cruzi growth-2: 107.9*; T cruzi growth-3: 83.6; NIH3T3 tox: -15.4; NIH3T3 tox 2: 105.1*

How did CCC(=O)NC[C@@H]1[C@H](c2ccc(-c3cccc(F)c3)cc2)[C@@H](CO)N1C(=O)CC do in these assays?
KDM4C inh: -0.6; T cruzi growth-1: 100.6*; T cruzi growth-2: -41.2; T cruzi growth-3: -72.9; NIH3T3 tox: -34.6; NIH3T3 tox 2: -29.8

What do the screens show for `COc1ccc(NC(=O)Nc2ccc3c(c2)C(=O)N([C@@H](C)CO)C[C@@H](C)[C@@H](CN(C)S(=O)(=O)c2ccc(OC)cc2)OCCCC[C@H](C)O3)cc1`?
IDH1 R132H inh: -0.1; KDM4C inh: -0.2; T cruzi growth-1: -48.2

Results for O=C(NCc1ccc(F)cc1)[C@@H]1[C@@H](CO)[C@@H]2Cn3c(cccc3=O)[C@H]1N2 ?
KDM4C inh: -2.6; T cruzi growth-1: inconclusive; T cruzi growth-2: -31.5; T cruzi growth-3: -24.9; NIH3T3 tox: -18.9; NIH3T3 tox 2: -13.3
